Calls of active or inactive are those of the source. The rule behind the calls is not given here.
Legend:
[1] = test system: A549; test: Induction of apoptosis in human A549 cells assessed as late apoptotic cells at 5 uM after 36 hrs by Annexin V-FITC/propidium iodide staining based FACS analysis (reference value: 0.29%); type: functional
Summary of the method: (§1)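 A549 cells seeded at 2 × 10⁵ per well, incubated overnight, then treated at 0, 5 or 10 µM. The legend gives 36 or 48 h; the methods section states 24 h. Annexin V-FITC/PI kit staining followed by flow cytometry. Early and late apoptotic cells expressed as cumulative percentage relative to control.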

[2] = test system: A549; test: Induction of DNA damage in human A549 cells assessed as tail DNA at 5 uM after 24 hrs by propidium iodide staining based comet assay (reference value: 0.02%); type: cell-based
Summary of the method: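 Alkaline comet assay. About 10⁵ A549 cells per well incubated 12 h, then treated 24 h in serum-free medium against a DMSO control. Cells embedded in low-melting agarose, lysed 2 h, alkaline-unwound 0.5 h at 4 °C, electrophoresed at 300 mA for 25 min in the dark. Slides neutralized, PI-stained, 50 random cells scored for % tail DNA.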

[3] = test system: A549; test: Induction of apoptosis in human A549 cells assessed as increase in expression of cleaved caspase 7 at 1 to 2.5 uM after 48 hrs by Western blot analysis; type: functional, cell-based
Summary of the method: (§2)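 A549 cells grown to 80% confluency, treated with graded concentrations for 48 h, then lysed in Tris-HCl/NaCl/Triton X-100 buffer with protease inhibitors. 40 µg protein resolved on 12 or 15% SDS-PAGE and blotted to PVDF. Primary antibodies used at 1:1000 for 6-8 h, HRP anti-rabbit at 1:2000 for 2 h, ECL detection, β-actin as loading control.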

[4] = test system: A549; test: Cell cycle arrest in human A549 cells assessed as accumulation at S phase at 1 uM after 36 hrs by propidium iodide staining based flow cytometry (reference value: 30.73%); type: functional
[5] = test system: A549; test: Induction of DNA damage in human A549 cells assessed as increase in gamma-H2AX expression at 1 to 2.5 uM after 48 hrs by Western blot analysis; type: cell-based; summary of the method: as §2
[6] = test system: A549; test: Induction of apoptosis in human A549 cells assessed as early apoptotic cells at 5 uM after 36 hrs by Annexin V-FITC/propidium iodide staining based FACS analysis (reference value: 0.29%); type: functional; summary of the method: as §1
[7] = test system: A549; test: Cell cycle arrest in human A549 cells assessed as accumulation at G2/M phase at 1 uM after 36 hrs by propidium iodide staining based flow cytometry (reference value: 7.62%); type: functional
[8] = test system: A549; test: Induction of apoptosis in human A549 cells assessed as late apoptotic cells at 10 uM after 36 hrs by Annexin V-FITC/propidium iodide staining based FACS analysis (reference value: 0.29%); type: functional; summary of the method: as §1
[9] = biological target: DNA topoisomerase 2-alpha (Homo sapiens) (UniProt P11388); test: Inhibition of human recombinant topoisomerase 2-alpha expressed in Escherichia coli assessed as reduction in enzyme-mediated relaxation of supercoiled pBR322 DNA at 100 uM after 10 to 15 mins by agarose gel electrophoresis
Chain of DNA topoisomerase 2-alpha (Homo sapiens) (P11388 whole entry): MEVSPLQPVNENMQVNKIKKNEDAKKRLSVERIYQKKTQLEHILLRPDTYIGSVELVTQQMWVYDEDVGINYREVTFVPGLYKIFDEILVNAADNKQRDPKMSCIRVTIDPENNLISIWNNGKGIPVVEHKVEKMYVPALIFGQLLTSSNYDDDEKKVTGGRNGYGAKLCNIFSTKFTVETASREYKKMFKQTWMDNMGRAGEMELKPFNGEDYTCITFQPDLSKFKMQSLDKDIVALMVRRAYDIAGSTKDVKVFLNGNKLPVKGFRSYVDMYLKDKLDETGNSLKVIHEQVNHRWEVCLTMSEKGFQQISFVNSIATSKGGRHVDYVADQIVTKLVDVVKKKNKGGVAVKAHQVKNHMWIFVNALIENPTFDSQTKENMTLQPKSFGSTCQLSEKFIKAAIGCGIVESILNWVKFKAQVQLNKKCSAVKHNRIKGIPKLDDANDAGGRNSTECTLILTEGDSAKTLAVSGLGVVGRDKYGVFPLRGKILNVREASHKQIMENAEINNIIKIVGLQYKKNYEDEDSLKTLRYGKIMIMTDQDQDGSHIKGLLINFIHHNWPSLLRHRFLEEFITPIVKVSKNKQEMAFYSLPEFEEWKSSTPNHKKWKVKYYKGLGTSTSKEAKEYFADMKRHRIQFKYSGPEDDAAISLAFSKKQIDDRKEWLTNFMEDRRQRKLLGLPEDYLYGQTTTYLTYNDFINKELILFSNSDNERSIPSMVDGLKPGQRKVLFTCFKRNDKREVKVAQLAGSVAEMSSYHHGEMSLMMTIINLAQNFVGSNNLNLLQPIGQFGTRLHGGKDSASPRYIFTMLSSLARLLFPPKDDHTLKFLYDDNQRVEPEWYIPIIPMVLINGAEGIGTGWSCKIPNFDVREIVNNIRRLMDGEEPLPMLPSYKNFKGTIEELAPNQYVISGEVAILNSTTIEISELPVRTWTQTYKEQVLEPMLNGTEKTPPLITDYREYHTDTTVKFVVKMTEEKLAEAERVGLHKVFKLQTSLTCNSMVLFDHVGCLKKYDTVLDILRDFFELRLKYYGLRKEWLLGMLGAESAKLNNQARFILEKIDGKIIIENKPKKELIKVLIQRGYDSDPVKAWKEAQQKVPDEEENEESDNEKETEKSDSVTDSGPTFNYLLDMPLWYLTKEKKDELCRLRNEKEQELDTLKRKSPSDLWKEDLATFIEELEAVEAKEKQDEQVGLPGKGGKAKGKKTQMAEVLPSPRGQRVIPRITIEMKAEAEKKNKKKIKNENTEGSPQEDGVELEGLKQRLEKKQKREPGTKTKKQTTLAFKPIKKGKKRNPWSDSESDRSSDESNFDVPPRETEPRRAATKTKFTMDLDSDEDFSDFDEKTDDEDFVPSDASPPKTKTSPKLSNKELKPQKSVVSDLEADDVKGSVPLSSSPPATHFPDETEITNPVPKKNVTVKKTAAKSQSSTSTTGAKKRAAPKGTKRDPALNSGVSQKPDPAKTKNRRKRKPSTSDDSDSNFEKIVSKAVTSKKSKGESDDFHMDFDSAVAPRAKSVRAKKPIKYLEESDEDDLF
Summary of the method: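 Relaxation of 500 ng supercoiled pBR322 by 1 unit human Topo I or Topo IIα, with or without compound, in 20 µL reaction buffer at 37 °C for 10-15 min. Reactions stopped with loading buffer, run on 0.8% agarose in TAE at 80 V for 30 min. Gels stained with ethidium bromide 2.5 µg/mL and viewed under UV.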

[10] = test system: Calf thymus DNA; test: Binding affinity to calf thymus DNA at 10 uM spectrofluorimetric analysis; type: nucleic-acid assay; conditions: Bos taurus
Summary of the method: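 Compound at 10 µM final in 10 mM Tris-HCl, pH 7.4, titrated with ctDNA at 0-64 µM final. Emission recorded 420-750 nm with excitation at 400 nm using a xenon arc lamp source. Quenching constant K derived by Stern-Volmer fit, F₀/F = 1 + K[Q], where [Q] is the DNA concentration.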

[11] = test system: MCF7; test: Antiproliferative activity against human MCF7 cells after 48 hrs by MTT assay; type: functional, cell-based; conditions: MCF7, 48 h
Summary of the method: (§3)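 MTT assay: cells seeded at 4-8 × 10³ per well, incubated overnight at 37 °C in 5% CO₂, then given fresh medium with graded compound concentrations or equal DMSO for 48 h. MTT (5 mg/mL solution) added for a further 4 h, formazan dissolved in DMSO, absorbance read at 490 nm. Six cancer cell lines tested.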

[12] = test system: A549; test: Cell cycle arrest in human A549 cells assessed as accumulation at S phase at 5 uM after 36 hrs by propidium iodide staining based flow cytometry (reference value: 30.73%); type: functional
[13] = test system: CCRF-CEM; test: Antiproliferative activity against human CCRF-CEM cells after 48 hrs by MTT assay; type: functional, cell-based; summary of the method: as §3
[14] = test system: A549; test: Cell cycle arrest in human A549 cells assessed as accumulation at G2/M phase after 36 hrs by propidium iodide staining based flow cytometry; type: functional
[15] = test system: A549; test: Cellular uptake in human A549 cells at 1 to 5 uM after 4 hrs by FACS analysis; type: ADME, cell-based; conditions: a549, 4 h
Summary of the method: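 A549 cells treated with 1 or 5 µM for 4 h; 8 and 16 h also examined. Cells trypsinized, pelleted, resuspended in PBS and analysed at once by FACS. Intrinsic compound fluorescence read with 400 nm excitation, at least 10000 cells per sample.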

[16] = test system: Calf thymus DNA; test: Binding affinity to calf thymus DNA assessed as hypochromicity change at 10 uM after 5 mins by UV-vis spectrophotometry relative to control; type: nucleic-acid assay; conditions: Bos taurus
Summary of the method: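 ctDNA at 0-44 µM is added to compound at 10 µM final in Tris-HCl buffer (pH 7.4). UV-vis absorption spectra are recorded after 5 min standing. The binding constant K_b is taken from a plot of absorption data against DNA concentration.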

[17] = test system: A549; test: Cell cycle arrest in human A549 cells assessed as accumulation at G0/G1 phase at 5 uM after 36 hrs by propidium iodide staining based flow cytometry (reference value: 61.65%); type: functional
[18] = test system: A549; test: Antiproliferative activity against human A549 cells after 48 hrs by MTT assay; type: functional, cell-based; conditions: A549, 48 h; summary of the method: as §3
[19] = test system: HeLa; test: Antiproliferative activity against human HeLa cells after 48 hrs by MTT assay; type: functional, cell-based; summary of the method: as §3
[20] = test system: A549; test: Induction of apoptosis in human A549 cells assessed as late apoptotic cells at 5 uM after 48 hrs by Annexin V-FITC/propidium iodide staining based FACS analysis (reference value: 0.62%); type: functional; summary of the method: as §1

inhibition [9]: Active
KSV [10]: 1.02 ×10⁵ /M
IC50 [11]: 6950 nM
IC50 [13]: 2540 nM
Drug uptake [15]: Active
Activity [16]: 60%
IC50 [18]: 610 nM
IC50 [19]: 1700 nM
SMILES: COc1ccc(CNc2c3ccc(Cl)cc3nc3ccc(OC)cc23)cc1
Activity [1]: 10.47%
Activity [2]: 52.3%
Activity [3]: Active
Activity [4]: 29.55%
Activity [5]: Active
Activity [6]: 2.14%
Activity [7]: 9.62%
Activity [8]: 88.13%
Activity [12]: 21.45%
Activity [14]: Dose-dependent effect
Activity [17]: 62.04%
Activity [20]: 21.23%

— ChEMBL document CHEMBL3792296, “Synthesis and antiproliferative activity of 9-benzylamino-6-chloro-2-methoxy-acridine derivatives as potent DNA-binding ligands and topoisomerase II inhibitors” (Eur J Med Chem, 2016)
